In brackets after ≈: the same amount, converted by molar mass.

Assay [1] is described as follows: Inhibitory activity against the primary liver carcinoma (PLC) cell line PLC/PRF/5. Format: functional, Homo sapiens.
Assay [2] is described as follows: Inhibitory activity against colchicine resistant parent primary liver carcinoma (PLC) cell line PLC/PRF/5. It is filed as functional, Homo sapiens. The method, boiled down:
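PLC/PRF/5 cells were precultured 24 h at 37 °C in 5% CO₂ in 96-well plates, then given colchicine at 0.5 μg/mL. Test compounds were added in dilutions of 10⁻²–10⁻⁶ μg/mL and incubated 72 h at 37 °C in 5% CO₂. Survival was read by MTT. IC50 is the μg/mL giving 50% growth inhibition of the colchicine-resistant cells.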

For `CC(=O)O[C@H]1CC[C@]2(C)C3CC[C@]4(C)[C@@H](c5ccc(=O)oc5)[C@@H](OC(C)=O)C[C@@]4(O)C3CC[C@@H]2C1` (some centres undefined), the IC50 in assay [1] stood at 7.5 µg/mL (≈ 15.4 µM); in assay [2] it was 21 µg/mL (≈ 43.2 µM).
On to `C[C@]12C=CC(=O)C=C1CCC1C2CC[C@]2(C)[C@@H](c3ccc(=O)oc3)C[C@H]3O[C@]132` (some centres undefined), for which the IC50 in assay [1] is 6.7 µg/mL (≈ 17.7 µM); in assay [2], 10 µg/mL (≈ 26.4 µM).
As to `CC(=O)O[C@H]1CC[C@@]2(C)[C@H](CC[C@@H]3[C@@H]2CC[C@]2(C)[C@@H](c4ccc(=O)oc4)[C@@H](OC(=O)CCC(=O)O)[C@H]4O[C@]342)C1`, the IC50 in assay [1] is 50 µg/mL (≈ 92.1 µM); in assay [2], over 50 µg/mL.
The corresponding values for `CC(=O)O[C@H]1[C@H]2O[C@]23[C@@H]2CC[C@@H]4C[C@H](O)CC[C@]4(C)[C@H]2CC[C@]3(C)[C@H]1c1ccc(=O)oc1` are 0.098 µg/mL (≈ 0.221 µM) and 0.9 µg/mL (≈ 2.03 µM).
In the case of `CC(=O)O[C@@H]1C[C@]2(C)[C@@H](c3ccc(=O)oc3)CC[C@]2(O)[C@@H]2CC[C@@H]3CC(=O)CC[C@]3(C)[C@H]21`, the IC50 in assay [1] came to 0.79 µg/mL (≈ 1.79 µM); in assay [2], 5.6 µg/mL (≈ 12.7 µM).
The corresponding values for `CCOC(=O)C/C=C/C1=CO[C@]23CCC1[C@@]2(C)CC[C@H]1[C@H]3CC[C@@H]2C[C@@H](O)CC[C@@]21C` are 7.5 µg/mL (≈ 17.5 µM) and 9.5 µg/mL (≈ 22.2 µM).
The corresponding values for `CC(=O)O[C@H]1[C@H]2O[C@]23[C@@H]2CC[C@@H]4C[C@@H](OC(=O)/C=C/c5ccccc5)CC[C@]4(C)[C@H]2CC[C@]3(C)[C@H]1c1ccc(=O)oc1` are 6.4 µg/mL (≈ 11.2 µM) and 9.8 µg/mL (≈ 17.1 µM).
In the case of `C[C@]12CCC(=O)C[C@H]1CC[C@@H]1[C@@H]2CC[C@]2(C)[C@@H](c3ccc(=O)oc3)CC[C@]12O`, the values for the IC50 in assay [1] and in assay [2] were 0.0093 µg/mL (≈ 0.0242 µM) and 0.61 µg/mL (≈ 1.59 µM), respectively.
Take `CC(C)(C)OC(=O)NNC(=O)CCC(=O)O[C@H]1CC[C@@]2(C)[C@H](CC[C@@H]3[C@@H]2CC[C@]2(C)[C@@H](c4ccc(=O)oc4)CC[C@]32O)C1`: the IC50 was found to be 0.00062 µg/mL (≈ 0.00103 µM) in assay [1] and 0.0056 µg/mL (≈ 0.00932 µM) in assay [2].
The corresponding values for `CC(=O)O[C@H]1CC[C@@]2(C)[C@H](CC[C@@H]3[C@@H]2CC[C@]2(C)[C@@H](C4=CC(=O)OC4)CC[C@]32O)C1` are 0.55 µg/mL (≈ 1.32 µM) and 0.5 µg/mL (≈ 1.2 µM).
In the case of `CC(=O)O[C@H]1CC[C@@]2(C)[C@H](CC[C@@H]3[C@@H]2CC[C@]2(C)[C@@H](c4ccc(=O)oc4)[C@@H](O)[C@H]4O[C@]342)C1`, the IC50 in assay [1] was 0.098 µg/mL (≈ 0.221 µM); in assay [2], 3.4 µg/mL (≈ 7.68 µM).
The corresponding values for `CC(=O)O[C@H]1[C@H]2O[C@]23[C@@H]2CC[C@@H]4CC(=O)CC[C@]4(C)[C@H]2CC[C@]3(C)[C@H]1c1ccc(=O)oc1` are 0.056 µg/mL (≈ 0.127 µM) and 0.77 µg/mL (≈ 1.75 µM).
Consider `CC(=O)O[C@H]1CC[C@@]2(C)[C@H](CC[C@@H]3[C@@H]2[C@H](O)C(=O)[C@]2(C)[C@@H](c4ccc(=O)oc4)CC[C@]32O)C1`, for which the IC50 in assay [1] came out at 0.87 µg/mL (≈ 1.9 µM); in assay [2], 6.8 µg/mL (≈ 14.8 µM).
The corresponding values for `COC(=O)CCCCCCC(=O)O[C@H]1CC[C@@]2(C)[C@H](CC[C@@H]3[C@@H]2CC[C@]2(C)[C@@H](c4ccc(=O)oc4)CC[C@]32O)C1` are 0.009 µg/mL (≈ 0.0162 µM) and 0.094 µg/mL (≈ 0.169 µM).
In the case of `CCOC(=O)C/C=C/C1=CO[C@]23CCC1[C@@]2(C)CC[C@H]1[C@H]3CC[C@@H]2C[C@@H](OC(C)=O)CC[C@@]21C`, the results for the IC50 in assay [1] and in assay [2] were 6.4 µg/mL (≈ 13.6 µM) and 41 µg/mL (≈ 87.1 µM), respectively.
The corresponding values for `CC(=O)CC1OC2C(C1C=O)[C@@]1(C)CC[C@H]3[C@@H](CC[C@@H]4C[C@@H](O)CC[C@@]43C)[C@]13O[C@H]23` (some centres undefined) are 26 µg/mL (≈ 62.4 µM) and over 50 µg/mL.
The corresponding values for `CC(=O)O[C@H]1CC[C@@]2(C)[C@H](CC[C@@H]3[C@@H]2[C@H](O)C[C@]2(C)[C@@H](c4ccc(=O)oc4)CC[C@]32O)C1` are 0.06 µg/mL (≈ 0.135 µM) and 0.66 µg/mL (≈ 1.48 µM).
The corresponding values for `C[C@]12CC[C@H](OC(=O)CCCCCCC(=O)O)C[C@H]1CC[C@@H]1[C@@H]2CC[C@]2(C)[C@@H](C3=CC(=O)OC3)CC[C@]12O` are 5.2 µg/mL (≈ 9.8 µM) and 8.6 µg/mL (≈ 16.2 µM).
Consider `C[C@]12CC[C@@H](O)C[C@H]1CC[C@@H]1[C@@H]2CC[C@]2(C)[C@@H](c3ccc(=O)oc3)CC[C@]12O`, for which the values for the IC50 in assay [1] and in assay [2] were 0.076 µg/mL (≈ 0.197 µM) and 0.077 µg/mL (≈ 0.199 µM), respectively.
The corresponding values for `C[C@]12CC[C@H](OC(=O)CCCCCCC(=O)O)C[C@H]1CC[C@@H]1[C@@H]2CC[C@]2(C)[C@@H](c3ccc(=O)oc3)CC[C@]12O` are 0.00075 µg/mL (≈ 0.00138 µM) and 0.0036 µg/mL (≈ 0.00663 µM).
The corresponding values for `C[C@]12CCC(=O)C[C@H]1CC[C@@H]1[C@@H]2CC[C@]2(C)[C@@H](c3ccc(=O)oc3)C(=O)[C@H]3O[C@@]312` are 0.85 µg/mL (≈ 2.14 µM) and 5.6 µg/mL (≈ 14.1 µM).
The corresponding values for `CC(=O)O[C@H]1CC[C@@]2(C)[C@H](CC[C@@H]3[C@@H]2CC[C@]2(C)[C@@H](c4ccc(=O)oc4)CC[C@]32O)C1` are 0.0002 µg/mL (≈ 0.000467 µM) and 0.009 µg/mL (≈ 0.021 µM).
Take `CC(=O)O[C@H]1CC[C@@]2(C)[C@H](CC[C@@H]3[C@@H]2CC[C@]2(C)[C@@H](c4ccc(=O)oc4)[C@@H](OC(C)=O)[C@H]4O[C@]342)C1`: the IC50 stood at 0.04 µg/mL (≈ 0.0825 µM) in assay [1] and 0.092 µg/mL (≈ 0.19 µM) in assay [2].
The corresponding values for `C[C@]12CC[C@H](O)C[C@H]1CC[C@@H]1[C@@H]2CC[C@]2(C)[C@@H](c3ccc(=O)oc3)CC(=O)[C@@H]12` are 8.2 µg/mL (≈ 21.3 µM) and 12 µg/mL (≈ 31.2 µM).
The corresponding values for `COC(=O)C/C=C(\C=O)C1[C@@H](O)C(=O)[C@H]2[C@@H]3CC[C@@H]4C[C@@H](O)CC[C@]4(C)[C@H]3CC[C@]12C` (some centres undefined) are 8.4 µg/mL (≈ 19.4 µM) and over 50 µg/mL.
The corresponding values for `C[C@]12CC[C@H](O)C[C@H]1CC[C@H]1[C@H]3C(=O)C[C@H](c4ccc(=O)oc4)[C@@]3(C)CC[C@@H]12` are 0.82 µg/mL (≈ 2.13 µM) and 12 µg/mL (≈ 31.2 µM).
As to `C[C@]12CC[C@H](O)C=C1CCC1C2CC[C@]2(C)[C@@H](c3ccc(=O)oc3)CC[C@]12O` (some centres undefined), the IC50 in assay [1] worked out at 0.00031 µg/mL (≈ 0.000806 µM); in assay [2], 0.00032 µg/mL (≈ 0.000832 µM).
Consider `C[C@]12CCC3C(CC[C@@H]4C[C@@H](O)CC[C@]34C)C1=CC[C@@H]2c1ccc(=O)oc1` (some centres undefined), for which the IC50 is 0.83 µg/mL (≈ 2.25 µM) in assay [1] and 0.9 µg/mL (≈ 2.44 µM) in assay [2].
The corresponding values for `C[C@]12CC[C@H](O)C[C@H]1CC[C@@H]1[C@@H]2CC[C@]2(C)[C@@H](c3ccc(=O)oc3)CC[C@]12O` [BUFALIN] are 0.00028 µg/mL (≈ 0.000724 µM) and 0.00028 µg/mL (≈ 0.000724 µM).
The corresponding values for `C[C@]12CC[C@H](O)C[C@H]1CC[C@@H]1[C@@H]2CC[C@]2(C)[C@@H](c3ccc(=O)oc3)C[C@H]3O[C@]132` [BUFOGENIN] are 0.077 µg/mL (≈ 0.2 µM) and 0.076 µg/mL (≈ 0.198 µM).
The corresponding values for `CC(=O)O[C@H]1C[C@]2(O)[C@@H]3CC[C@@H]4C[C@@H](O)CC[C@]4(C)[C@H]3CC[C@]2(C)[C@H]1c1ccc(=O)oc1` [BUFOTALIN] are 0.00034 µg/mL (≈ 0.000765 µM) and 0.0026 µg/mL (≈ 0.00585 µM).
As to `CC(=O)O[C@H]1[C@H]2O[C@]23[C@@H]2CC[C@@H]4C[C@@H](O)CC[C@]4(C)[C@H]2CC[C@]3(C)[C@H]1c1ccc(=O)oc1` [CINOBUFAGIN], the IC50 in assay [1] amounted to 0.00074 µg/mL (≈ 0.00167 µM); in assay [2], 0.00092 µg/mL (≈ 0.00208 µM).
`CC(=O)O[C@H]1[C@H]2O[C@]23[C@@H]2CC[C@]4(O)C[C@@H](O)CC[C@]4(C)[C@H]2CC[C@]3(C)[C@H]1c1ccc(=O)oc1` [CINOBUFOTALIN]: the IC50 in assay [1] is 0.001 µg/mL (≈ 0.00218 µM); in assay [2], 0.008 µg/mL (≈ 0.0174 µM).
Take `C[C@]12CC[C@H](O)C[C@H]1CC[C@@H]1[C@@H]2CC[C@]2(C)[C@@H](c3ccc(=O)oc3)[C@@H](O)C[C@]12O` [DESACETYLBUFOTALIN]: the IC50 stood at 0.00078 µg/mL (≈ 0.00194 µM) in assay [1] and 0.008 µg/mL (≈ 0.0199 µM) in assay [2].
The corresponding values for `C[C@]12CC[C@H](O)C[C@H]1CC[C@@H]1[C@@H]2CC[C@]2(C)[C@@H](c3ccc(=O)oc3)[C@@H](O)[C@H]3O[C@]132` [DESACETYLCINOBUFAGIN] are 0.52 µg/mL (≈ 1.3 µM) and 4.8 µg/mL (≈ 12 µM).
The corresponding values for `C[C@]12CC[C@H](O)C[C@@]1(O)CC[C@@H]1[C@@H]2CC[C@]2(C)[C@@H](c3ccc(=O)oc3)[C@@H](O)[C@H]3O[C@]132` [DESACETYLCINOBUFOTALIN] are 0.67 µg/mL (≈ 1.61 µM) and 0.64 µg/mL (≈ 1.54 µM).
For the compound `C[C@]12CC[C@H](O)C[C@H]1CC[C@@H]1[C@@H]2CC[C@]2(C)[C@@H](C3=CC(=O)OC3)CC[C@]12O` [DIGITOXIGENIN], the values for the IC50 in assay [1] and in assay [2] were 0.00087 µg/mL (≈ 0.00232 µM) and 0.0092 µg/mL (≈ 0.0246 µM), respectively.
